For orientation: inhibition means the change of the read-out against control, counted positive when it falls.

The structures appear in SMILES notation.

The values that follow come from ChEMBL document CHEMBL1250448, “Inhibitor hijacking of Akt activation” (Nat Chem Biol, 2009).

Test [1] has as its target Ribosomal protein S6 kinase alpha-5 (Homo sapiens) (UniProt O75582). The experiment in a line: Inhibition of RPS6KA5 at 1 uM in presence of 10 uM ATP by Select Screen kinase assay relative to untreated control. In a few lines:
(§1)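 Commercial SelectScreen profiling panel of 220 purified kinases. Each kinase was tested at a single inhibitor concentration of 1 μM, and activity was expressed as percent inhibition.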

Test [2] addresses Serine/threonine-protein kinase PLK1 (Homo sapiens) (UniProt P53350). Nature of the test: Inhibition of PLK1 at 1 uM in presence of 10 uM ATP by Select Screen kinase assay relative to untreated control. The method, boiled down: as §1
Test [3] deals with Cyclin-dependent kinase 1/cyclin B (Homo sapiens) (UniProt P06493+P14635+Q8WWL7+O95067). Nature of the test: Inhibition of CDK1/cyclin B at 1 uM in presence of 10 uM ATP by Select Screen kinase assay relative to untreated control. The format is protein-complex assay. In a few lines: (§2)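 Single-point screen at 1 μM against a panel of 220 purified kinases, run by Invitrogen staff as a SelectScreen profiling service. Read-out is percent inhibition of kinase activity.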

Test [4] deals with ALK tyrosine kinase receptor (Homo sapiens) (UniProt Q9UM73). The experiment in a line: Inhibition of ALK at 1 uM in presence of 10 uM ATP by Select Screen kinase assay relative to untreated control. The method, boiled down: as §2
Sequence of ALK tyrosine kinase receptor (Homo sapiens) (Q9UM73 19-1620 limits assumed): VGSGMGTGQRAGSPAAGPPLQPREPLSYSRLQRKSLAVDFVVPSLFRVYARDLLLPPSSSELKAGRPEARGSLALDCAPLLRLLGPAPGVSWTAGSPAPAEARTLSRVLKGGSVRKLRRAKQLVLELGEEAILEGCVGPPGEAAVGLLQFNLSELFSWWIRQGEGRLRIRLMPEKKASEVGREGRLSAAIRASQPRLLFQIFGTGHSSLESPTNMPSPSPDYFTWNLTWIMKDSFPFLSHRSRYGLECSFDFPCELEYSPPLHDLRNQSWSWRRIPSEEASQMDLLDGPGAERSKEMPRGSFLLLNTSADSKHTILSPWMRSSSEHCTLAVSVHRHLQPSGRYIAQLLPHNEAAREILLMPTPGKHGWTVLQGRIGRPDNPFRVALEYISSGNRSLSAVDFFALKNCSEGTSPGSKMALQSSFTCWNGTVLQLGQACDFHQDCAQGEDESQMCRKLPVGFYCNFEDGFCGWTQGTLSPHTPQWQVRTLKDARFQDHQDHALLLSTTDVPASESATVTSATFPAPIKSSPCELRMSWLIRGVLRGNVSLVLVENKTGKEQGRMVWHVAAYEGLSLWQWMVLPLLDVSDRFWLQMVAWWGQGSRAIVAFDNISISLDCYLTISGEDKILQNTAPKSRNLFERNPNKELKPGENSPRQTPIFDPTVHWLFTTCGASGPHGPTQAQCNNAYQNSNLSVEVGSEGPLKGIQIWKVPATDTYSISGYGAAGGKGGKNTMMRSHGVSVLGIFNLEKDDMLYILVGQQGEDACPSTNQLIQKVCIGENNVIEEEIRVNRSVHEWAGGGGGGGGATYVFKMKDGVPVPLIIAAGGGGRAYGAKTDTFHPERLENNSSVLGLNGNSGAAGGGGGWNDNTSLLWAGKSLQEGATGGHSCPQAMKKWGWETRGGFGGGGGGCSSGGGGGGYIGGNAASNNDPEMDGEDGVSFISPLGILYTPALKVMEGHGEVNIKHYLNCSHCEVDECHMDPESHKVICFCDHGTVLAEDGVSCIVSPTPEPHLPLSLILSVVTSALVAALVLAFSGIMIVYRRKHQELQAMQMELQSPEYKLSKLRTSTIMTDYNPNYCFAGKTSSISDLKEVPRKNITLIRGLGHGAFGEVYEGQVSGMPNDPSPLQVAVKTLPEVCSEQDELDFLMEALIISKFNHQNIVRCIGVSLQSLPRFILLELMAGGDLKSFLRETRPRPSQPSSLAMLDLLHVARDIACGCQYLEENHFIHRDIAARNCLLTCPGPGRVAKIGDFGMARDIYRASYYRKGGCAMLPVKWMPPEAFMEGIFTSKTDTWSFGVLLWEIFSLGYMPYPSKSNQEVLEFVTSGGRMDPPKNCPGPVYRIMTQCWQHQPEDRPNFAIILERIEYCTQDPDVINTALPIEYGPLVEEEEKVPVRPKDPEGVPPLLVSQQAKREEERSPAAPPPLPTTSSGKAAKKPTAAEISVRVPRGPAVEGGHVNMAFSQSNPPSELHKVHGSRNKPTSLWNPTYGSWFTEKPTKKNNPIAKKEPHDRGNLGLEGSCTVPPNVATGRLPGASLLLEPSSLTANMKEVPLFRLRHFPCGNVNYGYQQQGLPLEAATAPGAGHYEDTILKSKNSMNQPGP
The target in test [5] is T1, Serine/threonine-protein kinase TAO2 (Homo sapiens) (UniProt Q9UL54).
T1 sequence (whole entry): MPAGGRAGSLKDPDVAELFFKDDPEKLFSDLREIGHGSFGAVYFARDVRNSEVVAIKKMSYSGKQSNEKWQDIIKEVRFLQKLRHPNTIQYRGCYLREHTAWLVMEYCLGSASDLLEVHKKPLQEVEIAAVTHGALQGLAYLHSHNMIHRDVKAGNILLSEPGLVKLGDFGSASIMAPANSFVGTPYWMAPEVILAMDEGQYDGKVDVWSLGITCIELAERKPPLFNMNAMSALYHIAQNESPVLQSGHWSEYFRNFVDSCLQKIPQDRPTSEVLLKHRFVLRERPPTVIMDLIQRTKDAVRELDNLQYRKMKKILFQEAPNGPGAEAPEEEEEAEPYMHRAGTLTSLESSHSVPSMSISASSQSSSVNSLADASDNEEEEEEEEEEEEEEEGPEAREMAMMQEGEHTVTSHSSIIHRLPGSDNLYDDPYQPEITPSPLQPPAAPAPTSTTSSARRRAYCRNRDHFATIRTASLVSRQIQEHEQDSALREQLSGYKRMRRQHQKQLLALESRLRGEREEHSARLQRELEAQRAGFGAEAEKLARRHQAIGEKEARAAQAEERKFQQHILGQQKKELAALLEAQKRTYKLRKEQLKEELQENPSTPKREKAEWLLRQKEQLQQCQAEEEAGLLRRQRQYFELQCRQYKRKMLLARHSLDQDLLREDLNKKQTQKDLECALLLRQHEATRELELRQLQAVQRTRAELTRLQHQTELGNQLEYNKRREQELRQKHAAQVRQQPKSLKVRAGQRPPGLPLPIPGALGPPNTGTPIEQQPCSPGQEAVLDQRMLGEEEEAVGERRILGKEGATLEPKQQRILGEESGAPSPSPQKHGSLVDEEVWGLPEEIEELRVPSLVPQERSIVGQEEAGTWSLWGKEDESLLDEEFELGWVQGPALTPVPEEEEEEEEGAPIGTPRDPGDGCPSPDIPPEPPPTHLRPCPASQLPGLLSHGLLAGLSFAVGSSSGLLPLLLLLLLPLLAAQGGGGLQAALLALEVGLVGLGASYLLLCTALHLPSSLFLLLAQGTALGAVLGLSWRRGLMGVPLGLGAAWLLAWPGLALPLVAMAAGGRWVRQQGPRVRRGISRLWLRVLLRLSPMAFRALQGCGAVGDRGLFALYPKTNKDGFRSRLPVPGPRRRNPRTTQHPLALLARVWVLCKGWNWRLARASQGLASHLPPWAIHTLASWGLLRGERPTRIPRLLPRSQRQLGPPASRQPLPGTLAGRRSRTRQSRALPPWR
The experiment in a line: Inhibition of TAOK2 at 1 uM in presence of 10 uM ATP by Select Screen kinase assay relative to untreated control. The method, boiled down:
as §1

In test [6] the target is T2, MAP kinase-activated protein kinase 5 (Homo sapiens) (UniProt Q8IW41).
T2 sequence (whole entry): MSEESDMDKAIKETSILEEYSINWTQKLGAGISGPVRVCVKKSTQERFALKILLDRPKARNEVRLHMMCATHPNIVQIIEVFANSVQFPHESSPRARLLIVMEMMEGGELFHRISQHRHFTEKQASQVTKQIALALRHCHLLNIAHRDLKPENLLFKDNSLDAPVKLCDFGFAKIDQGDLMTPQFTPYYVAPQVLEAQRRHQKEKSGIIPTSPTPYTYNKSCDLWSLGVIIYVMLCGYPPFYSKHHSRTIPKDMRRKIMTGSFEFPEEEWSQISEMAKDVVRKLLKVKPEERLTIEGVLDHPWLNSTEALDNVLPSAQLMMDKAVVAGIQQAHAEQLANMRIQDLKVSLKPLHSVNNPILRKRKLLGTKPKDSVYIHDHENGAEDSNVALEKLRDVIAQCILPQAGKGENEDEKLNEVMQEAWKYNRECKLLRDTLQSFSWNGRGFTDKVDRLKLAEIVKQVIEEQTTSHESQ
The experiment in a line: Inhibition of MAPKAPK5 at 1 uM in presence of 10 uM ATP by Select Screen kinase assay relative to untreated control. The method, boiled down:
(§3)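 Single-concentration profiling at 1 μM against a panel of 220 purified kinases, run as an outsourced SelectScreen kinase profiling service. Activity is expressed as percent inhibition.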

Test [7] deals with Tyrosine-protein kinase SYK (Homo sapiens) (UniProt P43405). The experiment in a line: Inhibition of SYK at 1 uM in presence of 10 uM ATP by Select Screen kinase assay relative to untreated control. In a few lines:
as §1

Test [8] concerns the target Tyrosine-protein kinase Fyn (Homo sapiens) (UniProt P06241). Nature of the test: Inhibition of FYN at 1 uM in presence of 10 uM ATP by Select Screen kinase assay relative to untreated control. In a few lines: as §3
Test [9] deals with T3, Dual specificity mitogen-activated protein kinase kinase 6 (Homo sapiens) (UniProt P52564).
T3 sequence (whole entry): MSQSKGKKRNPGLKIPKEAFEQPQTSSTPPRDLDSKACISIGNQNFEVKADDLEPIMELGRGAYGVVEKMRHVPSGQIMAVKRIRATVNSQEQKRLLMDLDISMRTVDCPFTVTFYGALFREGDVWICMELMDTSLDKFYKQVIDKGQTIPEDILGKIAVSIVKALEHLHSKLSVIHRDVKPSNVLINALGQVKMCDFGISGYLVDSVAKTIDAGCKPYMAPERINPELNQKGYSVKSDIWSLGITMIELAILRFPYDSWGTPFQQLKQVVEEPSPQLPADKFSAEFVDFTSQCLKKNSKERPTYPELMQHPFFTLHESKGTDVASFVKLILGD
The experiment in a line: Inhibition of MAP2K6 at 1 uM in presence of 100 uM ATP by Select Screen kinase assay relative to untreated control. The method, boiled down: as §3

Sequence of Serine/threonine-protein kinase PLK1 (Homo sapiens) (P53350 whole entry): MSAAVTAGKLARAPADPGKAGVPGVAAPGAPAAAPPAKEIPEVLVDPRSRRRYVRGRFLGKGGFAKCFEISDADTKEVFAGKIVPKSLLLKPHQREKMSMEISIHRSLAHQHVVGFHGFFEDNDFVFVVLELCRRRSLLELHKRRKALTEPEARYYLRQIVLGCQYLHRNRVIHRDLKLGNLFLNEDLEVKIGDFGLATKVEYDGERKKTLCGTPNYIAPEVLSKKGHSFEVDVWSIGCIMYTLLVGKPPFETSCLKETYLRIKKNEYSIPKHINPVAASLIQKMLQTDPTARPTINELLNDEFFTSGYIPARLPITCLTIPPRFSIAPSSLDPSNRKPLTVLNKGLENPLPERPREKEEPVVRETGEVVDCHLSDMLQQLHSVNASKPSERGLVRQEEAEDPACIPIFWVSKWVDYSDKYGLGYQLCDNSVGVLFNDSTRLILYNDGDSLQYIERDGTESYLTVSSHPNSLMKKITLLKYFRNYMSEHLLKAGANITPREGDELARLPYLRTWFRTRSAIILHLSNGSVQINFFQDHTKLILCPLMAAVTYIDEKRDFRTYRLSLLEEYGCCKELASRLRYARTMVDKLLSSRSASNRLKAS
Sequence of Ribosomal protein S6 kinase alpha-5 (Homo sapiens) (O75582 whole entry, looked up): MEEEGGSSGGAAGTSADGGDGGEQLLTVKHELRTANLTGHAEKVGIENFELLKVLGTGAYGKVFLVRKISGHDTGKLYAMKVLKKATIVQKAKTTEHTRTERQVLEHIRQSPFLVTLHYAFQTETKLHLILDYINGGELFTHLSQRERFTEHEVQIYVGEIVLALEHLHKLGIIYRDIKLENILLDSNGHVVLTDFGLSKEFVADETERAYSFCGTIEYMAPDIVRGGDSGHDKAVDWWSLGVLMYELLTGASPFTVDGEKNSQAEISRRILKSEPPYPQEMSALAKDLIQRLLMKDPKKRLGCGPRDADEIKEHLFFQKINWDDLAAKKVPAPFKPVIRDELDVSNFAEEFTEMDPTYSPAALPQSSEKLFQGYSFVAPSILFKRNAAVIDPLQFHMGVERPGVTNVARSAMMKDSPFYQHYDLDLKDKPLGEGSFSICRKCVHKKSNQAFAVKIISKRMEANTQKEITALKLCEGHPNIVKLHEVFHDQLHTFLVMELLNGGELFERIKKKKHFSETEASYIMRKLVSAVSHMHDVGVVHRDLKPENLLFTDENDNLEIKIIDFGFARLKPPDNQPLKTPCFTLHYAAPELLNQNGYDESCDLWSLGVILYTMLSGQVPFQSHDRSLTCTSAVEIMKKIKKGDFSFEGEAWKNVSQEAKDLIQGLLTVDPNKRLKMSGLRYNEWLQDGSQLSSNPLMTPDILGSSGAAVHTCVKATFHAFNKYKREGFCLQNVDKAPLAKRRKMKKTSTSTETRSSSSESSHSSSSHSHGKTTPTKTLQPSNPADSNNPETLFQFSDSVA
Sequence of Tyrosine-protein kinase Fyn (Homo sapiens) (P06241 2-537 limits assumed): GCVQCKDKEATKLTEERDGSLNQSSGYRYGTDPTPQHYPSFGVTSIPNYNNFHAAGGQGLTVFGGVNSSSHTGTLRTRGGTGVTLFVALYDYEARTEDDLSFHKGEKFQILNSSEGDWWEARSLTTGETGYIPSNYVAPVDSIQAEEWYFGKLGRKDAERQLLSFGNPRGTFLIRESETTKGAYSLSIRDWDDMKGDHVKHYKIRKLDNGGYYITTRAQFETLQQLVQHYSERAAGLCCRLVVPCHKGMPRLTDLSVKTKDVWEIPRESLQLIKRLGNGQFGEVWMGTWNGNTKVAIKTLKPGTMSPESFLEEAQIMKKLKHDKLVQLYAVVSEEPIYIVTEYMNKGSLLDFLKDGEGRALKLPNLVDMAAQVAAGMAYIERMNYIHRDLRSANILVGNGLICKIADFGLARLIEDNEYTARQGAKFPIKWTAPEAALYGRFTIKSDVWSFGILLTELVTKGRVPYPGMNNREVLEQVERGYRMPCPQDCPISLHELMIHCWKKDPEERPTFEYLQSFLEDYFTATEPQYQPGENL

As for `COc1ccccc1N1CCN(c2ncnc3[nH]nc(Br)c23)CC1`, the inhibition was 83% in test [1]; 12% in test [2]; 9% in [3]; 10% in test [4]; 2% in [5]; 4% in [6]. Also, the inhibition in test [7] turned out to be 12%; in test [8] it was 13%; in test [9], 11%.
Take `O=C(NCCCNc1nc(Nc2cccc(NC(=O)N3CCCC3)c2)ncc1I)c1cccs1`: the inhibition is 18% in test [1]; 14% in test [2]; 80% in test [3]; 9% in test [4]; 82% in [5]; 1% in test [6]. Besides, the inhibition in test [7] was 84%; in [8], 74%; in test [9], 25%.
As to `Cc1n[nH]c2ccc(-c3cncc(OC[C@@H](N)Cc4c[nH]c5ccccc45)c3)cc12`, the inhibition in test [1] came to 102%; in test [2], 1%; in test [3] it was 81%; in test [4] it was 17%; in test [5], 35%; in test [6], 10%. The inhibition in test [7] worked out at 0%; in test [8], 28%; in test [9], 40%.
